Here are results for 16 compounds from ChEMBL document CHEMBL3244357, “Biologically oriented organic sulfur chemistry. 15. Organic disulfides and related substances. 41. Inhibition of the fungal pathogen Histoplasma capsulatum by some organic disulfides” (J Med Chem, 1977).

SMILES strings stand for the structures. In brackets after ≈: the same amount, converted by molar mass. Activity calls are given as the source filed them. The rule behind the calls is not given here. A value given as a limit tells only on which side of the number the result lay.

The subject of data set [1] is Histoplasma capsulatum. The experiment in a line: Antifungal activity against Histoplasma capsulatum infected in x-irradiated mouse assessed as prolongation of lifetime at 50 mg/kg, sc bid administered on day 0, 1 and 2 post infection. Type of data set: functional. Particulars: route subcutaneous. Summed up:
(§1)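 Mice infected with H. capsulatum were dosed sc at 0 and 4 h postinfection on days 0, 1 and 2, six doses in total. Read-out was % extension of lifetime beyond untreated controls. Amphotericin B, dosed the same way, served as positive control.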

For data set [2], the system named is Histoplasma capsulatum. The experiment in a line: Antifungal activity against Histoplasma capsulatum 26 by agar dilution assay. Type of data set: functional. Summed up: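 In vitro MIC against H. capsulatum strain 26 by standard agar dilution. Amphotericin B was run as the standard in each test.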
In data set [3] the test system is Histoplasma capsulatum. Kind of data set: Antifungal activity against Histoplasma capsulatum infected in x-irradiated mouse assessed as prolongation of lifetime at 25 mg/kg, sc bid administered on day 0, 1 and 2 post infection. Particulars: route subcutaneous. Type of data set: functional. Summed up:
as §1

Data set [4] deals with Histoplasma capsulatum. Kind of data set: Antifungal activity against Histoplasma capsulatum infected in x-irradiated mouse assessed as prolongation of lifetime at 13 mg/kg, sc bid administered on day 0, 1 and 2 post infection. Type of data set: functional. The note with it: route subcutaneous. Summed up:
as §1

Data set [5] concerns Mus musculus. The experiment in a line: Toxicity in ip dosed mouse. Type of data set: organism-based. Particulars: in vivo.
For data set [6], the system named is Histoplasma capsulatum. Kind of data set: Antifungal activity against Histoplasma capsulatum infected in x-irradiated mouse assessed as prolongation of lifetime at 20 mg/kg, sc bid administered on day 0, 1 and 2 post infection. In kind it is functional. The note with it: route subcutaneous. Summed up:
as §1

Data set [7] concerns Histoplasma capsulatum. The experiment in a line: Antifungal activity against Histoplasma capsulatum infected in x-irradiated mouse assessed as prolongation of lifetime at 10 mg/kg, sc bid administered on day 0, 1 and 2 post infection. Type of data set: functional. Particulars: route subcutaneous. Summed up: as §1
The test system of data set [8] is Histoplasma capsulatum. The experiment in a line: Antifungal activity against Histoplasma capsulatum infected in x-irradiated mouse assessed as prolongation of lifetime at 40 mg/kg, sc bid administered on day 0, 1 and 2 post infection. In kind it is functional. The note with it: route subcutaneous. The procedure, abridged:
as §1

Data set [9] deals with Mus musculus. Kind of data set: Toxicity in mouse at 50 mg/kg, sc bid. Type of data set: organism-based. Also noted: dose 50 mg/kg, route subcutaneous. The note with it: in vivo.
Data set [10] deals with Histoplasma capsulatum. The experiment in a line: Antifungal activity against Histoplasma capsulatum infected in x-irradiated mouse assessed as prolongation of lifetime at 6 mg/kg, sc bid administered on day 0, 1 and 2 post infection. In kind it is functional. The note with it: route subcutaneous. The procedure, abridged: as §1
Data set [11] relates to Candida albicans. Kind of data set: Antifungal activity against Candida albicans infected in mouse. In kind it is functional, organism-based.
Data set [12] deals with Candida albicans. Kind of data set: Antifungal activity against Candida albicans by disk-plate assay. In kind it is functional, organism-based.

Regarding `C[C@@H]1[C@H](O)[C@@H](C)/C=C/C=C/C=C/C=C/C=C/C=C/C=C/[C@H](O[C@@H]2O[C@H](C)[C@@H](O)[C@H](N)[C@@H]2O)C[C@@H]2O[C@](O)(C[C@@H](O)C[C@@H](O)[C@H](O)CC[C@@H](O)C[C@@H](O)CC(=O)O[C@H]1C)C[C@H](O)[C@H]2C(=O)O` [AMPHOTERICIN B], the Activity with Histoplasma capsulatum [1] is given as 70%; in the data set with Histoplasma capsulatum [3], 58%. This compound displayed an MIC with Histoplasma capsulatum [2] of 0.0625 mg/L (≈ 0.0676 µM).
Regarding `COc1ccc(C(=S)SSc2ccc(C)cc2)cc1`, the Activity in the data set with Histoplasma capsulatum [1] is recorded as -2%; with Histoplasma capsulatum [4] it was 2%; with Histoplasma capsulatum [3] it was 7%. In the data set with Histoplasma capsulatum [2], this compound returned an MIC of 20 mg/L (≈ 65.3 µM).
In the data set with Histoplasma capsulatum [2], `S=C1SSCCN1CCCCC1CCCCC1` yielded a minimal inhibitory concentration (MIC) of 10 mg/L (≈ 34.5 µM). Besides, the Activity in the data set with Mus musculus [5] worked out at 0.1 g/kg.
`Cc1ccc(SSC(=S)N2CCOCC2)cc1`: the Activity in the data set with Histoplasma capsulatum [1] is on record as 9%; in the data set on Histoplasma capsulatum [4], 5%; in the data set with Histoplasma capsulatum [3], 0%. In addition, the MIC against Histoplasma capsulatum [2] was found to be 40 mg/L (≈ 140 µM).
As to `Cc1ccc(SSCCCCS(=O)[O-])cc1.[Na+]`, the Activity in the data set on Histoplasma capsulatum [1] is -21%; in the data set on Histoplasma capsulatum [4], 15%; in the data set with Histoplasma capsulatum [3] it was -6%. In the data set on Histoplasma capsulatum [2], the MIC worked out at 20 mg/L.
In the case of `O=C(O)c1ccccc1SSC(=S)N1CCOCC1`, the Activity in the data set on Histoplasma capsulatum [1] is -7%; with Histoplasma capsulatum [4], -2%; in the data set with Histoplasma capsulatum [3], -5%; in the data set on Mus musculus [5], 0.1 g/kg. The same compound came in with an MIC with Histoplasma capsulatum [2] of over 10 mg/L.
`CC(C)(C)SSC(=S)N1CCOCC1`: the Activity is 5% with Histoplasma capsulatum [6], -4% in the data set with Histoplasma capsulatum [7] and 11% in the data set with Histoplasma capsulatum [8]. In addition, the MIC against Histoplasma capsulatum [2] was over 40 mg/L.
As to `CCSSC(=S)N1CCOCC1`, the Activity result is listed as “Toxic” with Mus musculus [9], 5% in the data set with Histoplasma capsulatum [4], 5% with Histoplasma capsulatum [10] and 5% in the data set on Histoplasma capsulatum [3]. This compound also showed an MIC in the data set on Histoplasma capsulatum [2] of 10 mg/L (≈ 44.8 µM).
`COc1ccc(CSSCCCCS(=O)[O-])cc1.[Na+]`: the Activity is 9% with Histoplasma capsulatum [1], -2% in the data set on Histoplasma capsulatum [4] and -19% with Histoplasma capsulatum [3]. Besides, it took 20 mg/L to inhibit growth with Histoplasma capsulatum [2] (MIC).
`CN(C)C(=S)SSc1ccccc1C(=O)O` returned an MIC in the data set on Histoplasma capsulatum [2] of under 1 mg/L. The Activity in the data set on Mus musculus [5] came to 0.1 g/kg.
Turning to `CN(C)C(=S)SSc1ccc(Cl)cc1`, the Activity was 11% in the data set with Histoplasma capsulatum [1], -14% with Histoplasma capsulatum [4], 13% in the data set on Histoplasma capsulatum [3] and 1 g/kg with Mus musculus [5]. Moreover, the result in the data set on Candida albicans [11] was inactive. The outcome in the data set on Candida albicans [12] was Active. Moreover, the lowest concentration to inhibit growth against Histoplasma capsulatum [2] (MIC) was 5 mg/L (≈ 19 µM).
For `CCCCCCCCCCN1CCSSC1=S`, the MIC against Histoplasma capsulatum [2] was over 10 mg/L. Also, the Activity with Mus musculus [5] is 0.1 g/kg.
As to `Cc1ccc(SSCC(=O)O)cc1`, the results for the Activity with Histoplasma capsulatum [1], with Histoplasma capsulatum [4] and with Histoplasma capsulatum [3] were 0%, 17% and -6%, respectively. Further, the MIC against Histoplasma capsulatum [2] worked out at 20 mg/L (≈ 93.3 µM).
As to `S=C(SSc1ccccc1)N1CCOCC1`, the Activity entry with Mus musculus [9] was “Toxic”; in the data set on Histoplasma capsulatum [4], 11%; in the data set with Histoplasma capsulatum [10], 5%; with Histoplasma capsulatum [3], 9%. In the data set with Histoplasma capsulatum [2], inhibition of growth (MIC) required 40 mg/L (≈ 147 µM).
For the compound `Cc1ccc(SSCCN)cc1.Cl`, the Activity with Histoplasma capsulatum [1] is 9%; in the data set on Histoplasma capsulatum [4], 4%; in the data set on Histoplasma capsulatum [3], 0%. For the same compound, the MIC against Histoplasma capsulatum [2] is over 20 mg/L.
For `S=C(SSC(=S)N1CCOCC1)N1CCOCC1`, the Activity result in the data set on Mus musculus [9] is on record as “Toxic”; with Histoplasma capsulatum [4], 5%; in the data set on Histoplasma capsulatum [10], 5%; in the data set on Histoplasma capsulatum [3] it was 5%. Moreover, in the data set with Histoplasma capsulatum [2], the MIC worked out at 40 mg/L (≈ 123 µM).
